Type in all cases: functional, cell-based
Common to all, as to conditions: Homo sapiens

Assay [1] relates to 791T cell line. Briefly: Tested for cytotoxicity against antigen positive 791T osteosarcoma cells […]. The gist of the method:
(§1)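 Cytotoxicity was measured as inhibition of [75Se]selenomethionine uptake in a microplate assay, with cells incubated continuously with drug or conjugate. Antigen-positive 791T osteosarcoma cells carry about 6 × 10⁵ antigens/cell; T-24 bladder carcinoma cells carry about 3–5% of that level. Both lines were grown as monolayers in Eagle's MEM with 10% newborn calf serum and passaged using trypsin (0.25%)/EDTA (0.5%).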

The subject of assay [2] is T-24. Briefly: Tested for cytotoxicity against antigen negative T-24 bladder carcinoma cells having only 3-5% antigen expression. The gist of the method: as §1
The next assay concerns C170. Description: Tested for cytotoxicity against C170 colorectal carcinoma cell line by [75Se]selenomethionine uptake assay, in vitro.
For assay [3], the system named is 791T cell line. Briefly: Tested for cytotoxicity against antigen positive 791T osteosarcoma cells […]; <20% inhibition achieved. The procedure, abridged:
as §1

The subject of assay [4] is T-24. Description: Tested for cytotoxicity against antigen negative T-24 bladder carcinoma cells having only 3-5% antigen expression; <20% inhibition achieved. The gist of the method:
as §1

The test system of assay [5] is 791T cell line. Description: Tested for cytotoxicity against antigen positive 791T osteosarcoma cells of conjugate H1.11 (Type H1: MSR-33). The procedure, abridged: as §1
The subject of assay [6] is 791T cell line. Description: Tested for cytotoxicity against antigen positive 791T osteosarcoma cells of conjugate AH1.11 (Type H1: MSR-33). The gist of the method: as §1
The test system of assay [7] is T-24. Briefly: Tested for cytotoxicity against antigen negative T-24 bladder carcinoma cells of conjugate AH1.11 (Type H1: MSR-33). The gist of the method: as §1
The test system of assay [8] is T-24. Briefly: Tested for cytotoxicity against antigen negative T-24 bladder carcinoma cells of conjugate H1.11 (Type H1: MSR-33). The procedure, abridged:
as §1

In assay [9] the test system is 791T cell line. Briefly: Tested for cytotoxicity against antigen positive 791T osteosarcoma cells of conjugate AH1.11 (Type H2: MSR-26). The procedure, abridged: as §1
The subject of assay [10] is 791T cell line. Briefly: Tested for cytotoxicity against antigen positive 791T osteosarcoma cells […] (49% inhibition achieved at 100 micro g/mL).
Assay [11] has as its system T-24. Briefly: Tested for cytotoxicity against antigen negative T-24 bladder carcinoma cells of conjugate H1.11 (Type H2: MSR-26). The gist of the method: as §1
For assay [12], the system named is 791T cell line. Description: Tested for cytotoxicity against antigen positive 791T osteosarcoma cells of conjugate H1.11 (Type H2: MSR-26). The procedure, abridged:
as §1

The test system of assay [13] is 791T cell line. Description: Tested for cytotoxicity against antigen positive 791T osteosarcoma cells of conjugate H1.11 (Type H2: MSR-26) (less than 20% inhibition achieved). The procedure, abridged: as §1
Assay [14] deals with T-24. Description: Tested for cytotoxicity against antigen negative T-24 bladder carcinoma cells of conjugate AH1.11 (Type H2: MSR-26). The procedure, abridged: as §1
In assay [15] the test system is 791T cell line. Briefly: Tested for cytotoxicity against antigen positive 791T osteosarcoma cells of conjugate H1.11 (Type H3: MSR-28); <20% inhibition achieved. The gist of the method:
as §1

Assay [16] deals with T-24. Description: Tested for cytotoxicity against antigen negative T-24 bladder carcinoma cells of conjugate AH1.11 (Type H3: MSR-28); 20%-40% inhibition achieved. The procedure, abridged: as §1
The test system of assay [17] is T-24. Description: Tested for cytotoxicity against antigen negative T-24 bladder carcinoma cells of conjugate H1.11 (Type H3: MSR-28); <20% inhibition achieved. The procedure, abridged: as §1
Assay [18] concerns 791T cell line. Briefly: Tested for cytotoxicity against antigen positive 791T osteosarcoma cells of conjugate AH1.11 (Type H3: MSR-28); <20% inhibition achieved. The procedure, abridged:
as §1

The structures appear in SMILES notation. Converted amounts (≈) assume the structure as drawn. “And” between values parts separate entries of the source, which are not always exact repeats. Identical values can stand only once.

In general, IC50 refers to the concentration needed to halve the response being measured. A lower IC50 goes with greater potency in that assay.

Take `CCOC(=O)CCC(=O)NC[C@H]1O[C@@H](n2cc(F)c(=O)[nH]c2=O)C[C@@H]1O`: the concentration for half-maximal inhibition (IC50) was > 100 µg/mL and > 280 µM with 791T cell line [1]; > 100 µg/mL and > 280 µM in the assay on T-24 [2].

For the compound `O=C(O)[C@H]1O[C@@H](n2cc(F)c(=O)[nH]c2=O)C[C@@H]1O`, the half-inhibitory concentration (IC50) in the assay with C170 was 10 µg/mL and 41 µM.

`NC[C@H]1O[C@@H](n2cc(F)c(=O)[nH]c2=O)C[C@@H]1O`: in the assay with C170, the IC50 was 26 µg/mL and 107 µM.

Turning to `CCOC(=O)c1ccc(NC(=O)[C@H]2O[C@@H](n3cc(F)c(=O)[nH]c3=O)C[C@@H]2O)cc1`, the half-inhibitory concentration (IC50) in the assay with 791T cell line [3] was > 100 µg/mL and > 300 µM; in the assay with T-24 [4] it was > 100 µg/mL and > 300 µM.

As to `CCCCNC(=O)/C=C/C(=O)NC[C@H]1O[C@@H](n2cc(F)c(=O)[nH]c2=O)C[C@@H]1O`, the 50% inhibitory concentration (IC50) was > 100 µg/mL and > 300 µM in the assay with 791T cell line [1]; > 100 µg/mL and > 300 µM in the assay with T-24 [2].

In the case of `O=C(O)CCC(=O)NC[C@H]1O[C@@H](n2cc(F)c(=O)[nH]c2=O)C[C@@H]1O`, the IC50 was 7.1 µg/mL and 20.6 µM in the assay on 791T cell line [5]; > 100 µg/mL and > 290 µM in the assay on 791T cell line [1]; 0.4 µg/mL and 1.1 µM in the assay on 791T cell line [6]; 21 µg/mL and 62 µM in the assay on T-24 [2]; 0.4 µg/mL and 1.1 µM with T-24 [7]; 5.7 µg/mL and 16.6 µM with T-24 [8].

Regarding `O=C(O)/C=C/C(=O)NC[C@H]1O[C@@H](n2cc(F)c(=O)[nH]c2=O)C[C@@H]1O`, the IC50 was > 0.5 µg/mL and > 1.5 µM in the assay with 791T cell line [9]; 110 µg/mL (≈ 320 µM) with 791T cell line [1]; 320 µM in the assay on 791T cell line [10]; > 10 µg/mL and > 30 µM with T-24 [11]; 79 µg/mL and 231 µM in the assay on T-24 [2]; more than 30 µM with 791T cell line [12]. The half-maximal inhibitory concentration (IC50) in the assay on 791T cell line [13] is more than 10 µg/mL; in the assay on T-24 [14] it was > 0.5 µg/mL and > 1.5 µM.

On to `O=C(O)c1ccc(NC(=O)[C@H]2O[C@@H](n3cc(F)c(=O)[nH]c3=O)C[C@@H]2O)cc1`, for which the half-inhibitory concentration (IC50) in the assay with 791T cell line [15] is > 3 µg/mL and > 7.9 µM; in the assay on 791T cell line [3], > 100 µg/mL and > 300 µM; in the assay with T-24 [16], > 1 µg/mL and > 2.6 µM; in the assay on T-24 [2] it was 100 µg/mL and 263 µM; in the assay on T-24 [17] it was > 3 µg/mL and > 7.9 µM; with 791T cell line [18], > 1 µg/mL and > 2.6 µM.

Take `O=c1[nH]c(=O)n([C@H]2C[C@H](O)[C@@H](CO)O2)cc1F` [FLOXURIDINE]: the IC50 in the assay on 791T cell line [1] was 0.8 µg/mL and 3.2 µM; in the assay with C170 it was 0.1 µg/mL and 400 nM; in the assay with T-24 [2] it was 1 µg/mL and 4.1 µM.

For the compound `O=c1[nH]cc(F)c(=O)[nH]1` [FLUOROURACIL], the IC50 with 791T cell line [1] was 0.7 µg/mL and 5.5 µM; in the assay with C170, 0.3 µg/mL and 2 µM; in the assay with T-24 [2] it was 0.5 µg/mL and 4.1 µM.

The record behind these values is ChEMBL document CHEMBL1126703, “Synthesis of 2'-deoxyuridine and 5-fluoro-2'-deoxyuridine derivatives and evaluation in antibody targeting studies” (J Med Chem, 1993).
